According to ChEMBL document CHEMBL3779886, “Cassane Diterpenoids from the Pericarps of Caesalpinia bonduc” (J Nat Prod, 2016):
Activity calls are given as the source filed them.

What was measured:
Type in all cases: functional, cell-based
SH-SY5Y [1] = assay: Neuroprotective activity against amyloid beta(25 to 35)-induced toxicity in human SH-SY5Y cells assessed as cell viability at 1 to 10 uM pretreated for 2 hrs followed by protein addition measured after 24 hrs by MTT assay
How it was run: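 Cells: high-passage SH-SY5Y (ATCC), 37 °C, 5% CO2. 2 h pretreatment with compound at 1 or 10 μM, or EGCG 10 μM, then 10 μM Aβ25−35 for 24 h with compound still present. MTT at 0.5 mg/mL final for 4 h, 37 °C; DMSO dissolution; read at 490 nm. Means ± SD, one-way ANOVA, p < 0.05.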

SH-SY5Y [2] = assay: Neuroprotective activity against OGD-induced toxicity in human SH-SY5Y cells assessed as cell viability at 1 to 10 uM pretreated for 2 hrs followed by OGD induction for 1 hr measured after 24 hrs by MTT assay
How it was run: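 SH-SY5Y cells (high passage, ATCC) kept at 37 °C, 5% CO2. Pretreated with compound for 2 h, then OGD exposure (1 mg/mL as printed) for 1 h, followed by 24 h normal culture. Glucose-fed cells under normal conditions served as controls. MTT 0.5 mg/mL final, 4 h, 37 °C; DMSO; A490. Means ± SD, one-way ANOVA.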

SH-SY5Y [3] = assay: Neuroprotective activity against H2O2-induced toxicity in human SH-SY5Y cells assessed as cell viability at 1 to 10 uM pretreated for 2 hrs followed by H2O2 addition measured after 24 hrs by MTT assay
How it was run: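 High-passage SH-SY5Y cells (ATCC), 37 °C, 5% CO2. Pretreatment for 2 h with compound at 1 or 10 μM, or N-acetylcysteine 300 μM, then 100 μM H2O2 for 24 h. Viability by MTT (0.5 mg/mL final, 4 h, 37 °C), DMSO solubilization, absorbance 490 nm. Means ± SD, one-way ANOVA, p < 0.05.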

Measured: Activity

CC(=O)O[C@@H]1[C@@H]2[C@H](Cc3occc3[C@@]2(C)O)[C@@]2(C)[C@@H](OC(C)=O)CC(C)=C(C)[C@]2(O)[C@H]1OC(C)=O
inactive: all assays above

CC(=O)O[C@@H]1[C@@H]2[C@H](Cc3occc3[C@@]2(C)O)[C@@]2(C)[C@@H](OC(C)=O)C[C@H](C)[C@@]3(C)O[C@@]23[C@H]1OC(C)=O
inactive: all assays above

C=C1c2ccoc2C[C@H]2[C@H]1[C@@H](OC(C)=O)[C@H](OC(C)=O)[C@@]1(O)C(C)(C)CCC(=O)[C@]21C
inactive: all assays above

COC(=O)[C@@H]1c2ccoc2C[C@H]2[C@H]1[C@@H](O)[C@H](OC(C)=O)[C@@]1(O)C(C)(C)CC[C@H](O)[C@]21C
inactive: all assays above

COC(=O)[C@@H]1c2ccoc2C[C@H]2[C@H]1[C@@H](OC(C)=O)[C@H](OC(C)=O)[C@@]1(O)C(C)(C)CC[C@H](O)[C@]21C
inactive: all assays above

COC(=O)[C@@H]1c2ccoc2C[C@H]2[C@H]1[C@@H](OC(C)=O)[C@H](O)[C@@]1(O)C(C)(C)CCC(=O)[C@]21C
inactive: all assays above

COC(=O)[C@@H]1c2ccoc2C[C@H]2[C@H]1[C@@H](OC(C)=O)[C@H](OC(C)=O)[C@@]1(O)C(C)(C)CCC[C@]21C
inactive: all assays above

COC(=O)[C@@H]1c2ccoc2C[C@H]2[C@H]1[C@@H](O)[C@H](OC(C)=O)[C@@]1(O)C(C)(C)CCC(=O)[C@]21C
inactive: all assays above

C=C1c2ccoc2C[C@H]2[C@H]1CC[C@@]1(O)C(C)(C)[C@H](OC(C)=O)[C@H](OC(C)=O)[C@H](OC(C)=O)[C@]21C
inactive: all assays above
